# Reference: ChEMBL document CHEMBL5150021, “Identification of 5-(Aryl/Heteroaryl)amino-4-quinolones as Potent Membrane-Disrupting Agents to Combat Antibiotic-Resistant Gram-Positive Bacteria” (J Med Chem, 2022)
# System: Staphylococcus aureus
# Assay: Antibacterial activity against methicillin resistant Staphylococcus aureus FPR3757 assessed as inhibition of bacterial growth incubated for 24 hrs by CLSI based method
# Type: functional
# Details: read-out: MIC100
# How it was run: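 It was mixed 1:1 with twofold serial compound dilutions and incubated stationary at 37 °C for 24 h. MIC was the lowest concentration giving complete inhibition of observable growth, with an oxacillin control.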
row,Structure (SMILES),MIC [µg/mL]
1,CSc1ccc2c(O)cc(C(F)(F)F)nc2c1,640
2,Oc1cc(C(F)(F)F)nc2cc(OC(F)(F)F)ccc12,4
3,Fc1ccc2c(Nc3ccc(Cl)c(Cl)c3)cc(C(F)(F)F)nc2c1,0.5
4,OC1CCCN(c2cc(C(F)(F)F)nc3cc(C(F)(F)F)ccc23)C1 (stereo not given),> 32
5,FC(F)(F)c1ccc2c(Nc3ncccn3)cc(C(F)(F)F)nc2c1,> 32
6,CN1Cc2cc(Nc3cc(C(F)(F)F)nc4cc(C(F)(F)F)ccc34)ccc2C1=O,> 32
7,CN(C)S(=O)(=O)c1ccc2c(Nc3ccc(C(F)(F)F)cn3)cc(C(F)(F)F)nc2c1,8
8,CN(C)c1ccc(Nc2cc(C(F)(F)F)cc3[nH]c(C(F)(F)F)cc(=O)c23)nc1,2
9,FC(F)(F)c1ccc2c(NC[C@@H]3CCCN3)cc(C(F)(F)F)nc2c1,> 32
10,COC(=O)c1cc(Nc2cc(C(F)(F)F)nc3cc(C(F)(F)F)ccc23)ccn1,> 32
11,FC(F)(F)c1cc(Nc2ccc(Cl)c(Cl)c2)c2cccc(C(F)(F)F)c2n1,0.5
12,FC(F)(F)Oc1cccc2c(Nc3ccc(Cl)c(Cl)c3)cc(C(F)(F)F)nc12,0.5
13,FC(F)(F)Oc1cccc(Nc2cc(C(F)(F)F)nc3c(C(F)(F)F)cccc23)c1,1
14,FC(F)(F)c1ccc2c(Nc3ccncc3)cc(C(F)(F)F)nc2c1,> 32
15,Fc1ccc2c(Nc3cccc(OC(F)(F)F)c3)cc(C(F)(F)F)nc2c1,2
16,N#Cc1cccc(Nc2cc(C(F)(F)F)nc3cc(C(F)(F)F)ccc23)c1,> 32
17,O=c1cc(C(F)(F)F)[nH]c2cc(C(F)(F)F)ccc12,5
18,FC(F)(F)c1ccc2c(Nc3cccc4[nH]ncc34)cc(C(F)(F)F)nc2c1,> 32
19,FC(F)(F)Oc1cccc2c(Nc3ccc(C(F)(F)F)cn3)cc(C(F)(F)F)nc12,1
20,FC(F)(F)c1ccc2c(Nc3ccc(Cl)c(Cl)c3)nc(C(F)(F)F)nc2c1,0.5
21,Fc1ccc2nc(C(F)(F)F)cc(Nc3ccc(C(F)(F)F)cn3)c2c1F,16
22,CCc1ccc2c(O)cc(C(F)(F)F)nc2c1,640
23,FC(F)(F)c1ccc(Nc2nc(C(F)(F)F)nc3nc(C(F)(F)F)ccc23)nc1,> 32
24,COc1ccc2c(O)cc(C(F)(F)F)nc2c1,640
25,Oc1cc(C(F)(F)F)nc2ccccc12,320

row,Structure (SMILES),MIC [µg/mL]
1,FC(F)(F)c1ccc2c(Nc3cc(Cl)ccn3)cc(C(F)(F)F)nc2c1,2
2,Oc1cc(C(F)(F)F)nc2cc(Cl)ccc12,20
3,CC(=O)c1cccc(Nc2cc(C(F)(F)F)nc3cc(C(F)(F)F)ccc23)c1,> 128
4,FC(F)(F)c1ccc2c(Nc3ccc(Cl)cc3)cc(C(F)(F)F)nc2c1,0.12
5,Fc1ccc(Nc2cc(C(F)(F)F)nc3cc(C(F)(F)F)ccc23)cc1F,0.125
6,FC(F)(F)Oc1cccc(Nc2nc(C(F)(F)F)nc3cc(C(F)(F)F)ccc23)c1,1
7,O[C@H]1C[C@H]2CC[C@@H](C1)N2c1cc(C(F)(F)F)nc2cc(C(F)(F)F)ccc12,> 32
8,COc1ccc2c(Nc3ccc(C(F)(F)F)cn3)cc(C(F)(F)F)nc2c1,32
9,FC(F)(F)c1ccc2c(Nc3cccc(Br)c3)cc(C(F)(F)F)nc2c1,0.25
10,FC(F)(F)Oc1cccc(Oc2cc(C(F)(F)F)nc3cc(C(F)(F)F)ccc23)c1,> 32
11,FC(F)(F)Oc1cccc(Nc2cc(C(F)(F)F)nc3cc(C(F)(F)F)ccc23)c1,8
12,FC(F)c1cc(Nc2ccc(Cl)c(Cl)c2)c2ccc(C(F)(F)F)cc2n1,1
13,O=C(Nc1cc(C(F)(F)F)nc2cc(C(F)(F)F)ccc12)c1ccc(C(F)(F)F)cn1,> 32
14,FC(F)(F)c1ccc2c(Oc3ccc(Cl)c(Cl)c3)cc(C(F)(F)F)nc2c1,> 32
15,COc1ccc2c(Nc3cccc(OC(F)(F)F)c3)cc(C(F)(F)F)nc2c1,> 32
16,Fc1cc(F)c2nc(C(F)(F)F)cc(Nc3ccc(C(F)(F)F)cn3)c2c1F,> 32
17,Fc1cccc(Nc2cc(C(F)(F)F)nc3cc(C(F)(F)F)ccc23)c1,4
18,Fc1cccc(Oc2cc(C(F)(F)F)nc3cc(C(F)(F)F)ccc23)c1,> 32
19,FC(F)(F)c1ccc(Nc2cc(N3CCNCC3)nc3cc(C(F)(F)F)ccc23)nc1,0.5
20,FC(F)(F)c1ccc(Nc2cc(N3CCNCC3)c3ccc(C(F)(F)F)cc3n2)nc1,4
21,FC(F)(F)c1ccc2c(Nc3nccs3)cc(C(F)(F)F)nc2c1,1
22,FC(F)(F)c1ccc(Nc2cc(C(F)(F)F)nc3c(C(F)(F)F)cccc23)nc1,0.5
23,FC(F)(F)c1ccc2c(NC3CCCCC3)cc(C(F)(F)F)nc2c1,> 16
24,FC(F)(F)Oc1cccc(Nc2cc(C(F)(F)F)nc3cc(OC(F)(F)F)ccc23)c1,1
25,COc1ccc2c(Nc3ccc(F)c(F)c3)cc(C(F)(F)F)nc2c1,> 32

row,Structure (SMILES),MIC [µg/mL]
1,O=c1cc(Nc2cc(C(F)(F)F)nc3cc(C(F)(F)F)ccc23)cc[nH]1,> 32
2,COc1ccc2c(Nc3ccc(Cl)c(Cl)c3)cc(C(F)(F)F)nc2c1,2
3,O=c1cc(C(F)(F)F)[nH]c2cc(C(F)(F)F)cc(N3CCOCC3)c12,> 32
4,OCc1cccc(Nc2cc(C(F)(F)F)nc3cc(C(F)(F)F)ccc23)c1,> 16
5,O=c1cc(C(F)(F)F)[nH]c2cc(C(F)(F)F)cc(Nc3cccc4[nH]ncc34)c12,2
6,CN(C)S(=O)(=O)c1ccc2c(Nc3ccc(F)c(F)c3)cc(C(F)(F)F)nc2c1,> 32
7,FC(F)(F)c1ccc2c(Nc3ccccc3Cl)cc(C(F)(F)F)nc2c1,> 16
8,COc1cccc(Nc2cc(C(F)(F)F)nc3cc(C(F)(F)F)ccc23)c1,> 64
9,FC(F)(F)c1ccc2c(Nc3cccc(N4CCOCC4)c3)cc(C(F)(F)F)nc2c1,> 16
10,FC(F)(F)Oc1ccc2c(Nc3ccc(Cl)c(Cl)c3)cc(C(F)(F)F)nc2c1,0.5
11,FC(F)(F)c1ccc(Nc2nc(C(F)(F)F)nc3cc(C(F)(F)F)ccc23)nc1,2
12,FC(F)c1cc(Nc2cccc(OC(F)(F)F)c2)c2ccc(C(F)(F)F)cc2n1,0.5
13,FC(F)(F)c1cccc(Nc2cc(C(F)(F)F)nc3cc(C(F)(F)F)ccc23)c1,0.25
14,FC(F)(F)c1ccc2c(Nc3ccccc3)cc(C(F)(F)F)nc2c1,128
15,FC(F)(F)c1ccc(Nc2cnnc3cc(C(F)(F)F)ccc23)nc1,> 32
16,FC(F)(F)c1ccc2c(Nc3ccc(C(F)(F)F)nc3)cc(C(F)(F)F)nc2c1,> 32
17,Cc1onc(-c2ccccc2)c1C(=O)N[C@@H]1C(=O)N2[C@@H]1SC(C)(C)[C@@H]2C(=O)O [OXACILLIN],64
18,COc1ccc(Nc2cc(C(F)(F)F)nc3cc(C(F)(F)F)ccc23)cn1,> 128
19,CC(C)c1ccccc1Nc1cc(C(F)(F)F)nc2cc(C(F)(F)F)ccc12,320
20,FC(F)(F)c1ccc2c(Nc3ccc4c(c3)OCO4)cc(C(F)(F)F)nc2c1,> 4
21,CN(C)S(=O)(=O)c1ccc(Nc2cc(C(F)(F)F)cc3[nH]c(C(F)(F)F)cc(=O)c23)nc1,2
22,CN(C)S(=O)(=O)c1ccc2c(Nc3cccc(OC(F)(F)F)c3)cc(C(F)(F)F)nc2c1,8
23,FC(F)(F)c1ccc(Nc2cc(N3CCOCC3)nc3cc(C(F)(F)F)ccc23)nc1,> 32
24,CN(c1ccc(C(F)(F)F)cc1)c1cc(C(F)(F)F)nc2cc(C(F)(F)F)ccc12,> 32
25,FC(F)(F)Oc1cccc(Nc2cc(C(F)(F)F)nc3c(OC(F)(F)F)cccc23)c1,1
